First the molecules themselves.
B1: tRNA (parent)
chain: GUUCCGUUGGCGUAAUGGUAACGCGUCUCCCUCCUAAGGAGAAGACUGCGGGUUCGAGUCCCGUACGGAACG

In the RNAGym collection of RNA variant scans (doi:10.1126/science.aae0568) one finds yeast fitness data, which are given here for 37 variants.

This sample holds only a part of the variants without activity. A value given as a limit tells only on which side of the number the result lay.

This data set covers variants of B1. Briefly: yeast fitness relative to wild type (ratio to wild type); higher = fitter; tRNA-Arg(CCU), competitive growth, 37 C, YPD. An outline of the steps: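 Start and end populations of a pooled competition were compared by 100-nucleotide paired-end sequencing of gene amplicons. The Saccharomyces cerevisiae strains carried tRNA-Arg(CCU) gene variants at the native genomic locus, synthesised with a 3% per-site mutation rate at 69 sites, and competed in YPD at 37°C for 24 hours in six parallel replicates. Darwinian fitness relative to wild type was based on the change in genotype frequencies. Genotypes required ≥ 100 starting reads, and estimates < 0.5 were set to 0.5.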
Regarding GUUCCGUUGGCGUAAUGGUAAGGCGUGUCCCUCCUAAGGAGAUGCCUGCGGGUACGAGUCCCGUACGGAACG, the yeast fitness is at most 0.5.

Turning to GUUCCGUUGGCGUAAUGGUAAGGCGUCUCCGUCCUAAGGAGAAGACUGCGGGUUUGAGUCGGGUACGGAACG, the yeast fitness was at most 0.5.

For the variant GUUCCGUUGGCGUAAUGGUAAGGCGUGUCCGUCCUAGGGAGAAGACUGCGGGUUCGAGUCGCGUACGGUACG, the yeast fitness is 0.758.

On to GUUCCGUUGGCGUAAUGGUAAGGCGUCUGCCUCCUCAGCAGAAGAGUGCGGAUUCGAGUCCCGUACGGAACG, for which the yeast fitness was at most 0.5.

Take GUUCCGUUGGCGUAAUGGUAAGGCGUGUCCGUCCUAAGGAAAAGACUGCGGGUUCGAGUCGCGUACGGUACG: the yeast fitness is at most 0.5.

In the case of GUUCCGUUGGCGUAAUGGUAAGGCGUCUCCGUCCUAAGGAGAAGACUGCGGGUUCGAGUCCUGUACGGAUCG, the yeast fitness is at most 0.5.

For the variant GUUCCGUUGGCGUAAUGGUAAGGCGUGUCCCUCCUAAGAAGAAGACUGCGGGUUCGAGUCCCGCACGGAACG, the yeast fitness amounted to 0.604.

As to GUUCCGUUGGCGUAAUGGUAAGGCGUGUGCCUCAUAAGGAGAUGACUGCGGGUUCGAGUCCCGUUCGGAACG, the yeast fitness is at most 0.5.

Consider GUUCCGUUGGCGUAAUGGUAAGGCGUCUACCUCCUAAGGAGAAGACUGCGGGUUCGAAUCGCGUACGGAUCG, for which the yeast fitness is at most 0.5.

With GUUCCGUUGGCGUAAUGGUAAGGCGUCUCCGUCCUAAGGAGAAGACUGCGGGUUCGAGUCCCGUACGGCACG, the yeast fitness came out at 0.566.

For the variant GUUCCGUUGGCGUAAUGGUAAGGCGUCUGCCUUCUAAGGAGGAGACUGCGGGUUCGAGUCCCGUACGGAACG, the yeast fitness is at most 0.5.

Consider GUUCCGUUGGCGUAAUGGUAAGGCGUCUCUCUCCUAAGGAGAAGACUGAGGGUUCGUGUCUCGUACGGAACG, for which the yeast fitness is 0.548.

In the case of GUUCCGUUGGCGUAAUGGUAAGGUGUCUCCUUCCUAAGGUGAAGACUGCGGGUUCGAGACACGUACGGAACG, the yeast fitness is at most 0.5.

For the variant GUUCCGUUGGCGUAAUGGUAAGGCGUGUCCCUCCUAAGGAGAAGACCGCGGGUUCGAGCCCUGUACGUAACG, the yeast fitness was at most 0.5.

For the variant GUUCCGUUGGCGUAAUGGUAAGGUGUCUCCCUCCUAAGGAGAAAACUGCGGGGUCGAGUCCCGUACGGAACG, the yeast fitness was 0.521.

GUUCCGUUGGCGUAAUGGUAAGGCGUCUCGCUCCUAAGGAGAAGACCGCGGGUUCGAGUCCCGUACGGAACG: the yeast fitness is at most 0.5.

In the case of GUUCCGUUGGCGUAAUGGUAAGGCGUCUGCCUCCUAAGGAGAAGACUGCGGGUUCGAGUCCCGUACGGUACG, the yeast fitness is 0.626.

On to GUUCCGUUGGCGUAAUGGUAAGGCGUAUCCCUCCUAAGGAGAAGAUUGCGGGUUCGAGUCCCGUACGGAACG, for which the yeast fitness worked out at 0.539.

In the case of GUUCCGUUGGCGUAAUGGUAAGGCGUCUUCCUCCUAUGGAGAAGACUGCGGGUUCGAGUCCCGUACGGAACG, the yeast fitness is 0.589.

As for GUUCCGUUGGCGUAAUGGUAAGGCGUCUCGCUCCUAAGGAGAAGUCUGCGGGUUCGAGUCCCGUACGGAACG, the yeast fitness is at most 0.5.

As to GUUCCGUUGGCGUAAUGGUAAGGCGUCUCACUCCUAAGGAGAAGACAGCGGGUUCGAGUCCCGUACGGAACG, the yeast fitness was at most 0.5.

Regarding GUUCCGUUGGCGUAAUGGUAAGGCGUCUCUCUCCUAAGGAGAAGACUGGGGGUUCGAGUCCCGUACGGAACG, the yeast fitness was at most 0.5.

As for GUUCCGUUGGCGUAAUGGUAAGGCGUCUCACUCCUAAGGAGCAGACUGCGGGUUCGAAUCCCGUACGGAACG, the yeast fitness was at most 0.5.

GUUCCGUUGGCGUAAUGGUAAGGCGUCUCCAUCCUAAGGAGAAGACUGCGGGUUCGAGUCCCGUACGGAACG: the yeast fitness stood at 0.78.

With GUUCCGUUGGCGUAAUGGUAAGGCGUCUCCGUCCUAAGGAGAAGACUGCGGGUUCGAGUCCCGUACGGAACG, the yeast fitness came to 0.745.

Turning to GUUCCGUUGGCGUAAUGGUAAGGCGUCUGCCUCCUAAGGAGAAGAUUGCGGGUUCGAGUCCCGUACGGAUCG, the yeast fitness amounted to 0.592.

As to GUUCCGUUGGCGUAAUGGUAAGGCGUCUCCGUCCUAAGGAGAAGACUGCGGGUUCGACUCCCGUACCGAACG, the yeast fitness is at most 0.5.

Regarding GUUCCGUUGGCGUAAUGGUAAGGCGUCUCUCUCUUAAGGAGAGGACUGCGGGUUCGAGUCCCGUACGGAACG, the yeast fitness was at most 0.5.

Regarding GUUCCGUUGGCGUAAUGGUAAGGCGUGUCCCUCCUAAGGAGAAGUCUGUGGGUUCGGGUCCCGUACGGAGCG, the yeast fitness is at most 0.5.

As for GUUCCGUUGGCGUAAUGGUAAGGCGUCUGCCUCCUAAGGAGAGGACUGCGGGUUCGAGUCCCUUACGGAACG, the yeast fitness was at most 0.5.

With GUUCCGUUGGCGUAAUGGUAAGGCGUGUCCCUCCUAAGGAGAAGACUGCGGGUUCGAGCCCUGCACGUAACG, the yeast fitness was at most 0.5.

For the variant GUUCCGUUGGCGUAAUGGUAAGGCGUGUCCGUCCUAAGGAGAAGACUGCGGGUUCGUGUCCCGUACGGAACG, the yeast fitness was at most 0.5.

As for GUUCCGUUGGCGUAAUGGUAAGGCGUCUGCCUCCUCAGCAGAAGAGUGCGGAUUCGAGUCCCGUACCGAACG, the yeast fitness is at most 0.5.

In the case of GUUCCGUUGGCGUAAUGGUAAGGCGUCUCCAUCCUAAGGAGAAGACCGGGGGUUCGAGUCCCCUACGGUACG, the yeast fitness was at most 0.5.

Take GUUCCGUUGGCGUAAUGGUAAGGCGUCUCUCUCCUAGGGAGAUGACUGCGGGUUCGAGUCCCGUACAGAACG: the yeast fitness was determined as 0.603.

As for GUUCCGUUGGCGUAAUGGUAAGGCGUCUGCCUCCUAAGGAGAAGACUGCGAGUUCGAGUCCCGUACGGAACG, the yeast fitness is 0.536.

For GUUCCGUUGGCGUAAUGGUAAGGCGUCUGCCUCCUAAGGAGAAGACUGCGCGUUCGAGUCCCGUACGGAACG, the yeast fitness is at most 0.5.
